Measured values published in ChEMBL document CHEMBL4130443, “Targeting breast cancer stem cells by novel HDAC3-selective inhibitors” (Eur J Med Chem, 2017).
Activity calls are given as the source filed them. The calls are words filed in the database; no cut-off is given here.

Columns and labels:
[1] = molecular target: T1, Histone deacetylase 8 (Homo sapiens) (UniProt Q9BY41); test: Inhibition of human HDAC8 at 1 uM using p53 (379 to 382 residues) derived fluorogenic peptide RHKAcKAc
T1 sequence (whole entry): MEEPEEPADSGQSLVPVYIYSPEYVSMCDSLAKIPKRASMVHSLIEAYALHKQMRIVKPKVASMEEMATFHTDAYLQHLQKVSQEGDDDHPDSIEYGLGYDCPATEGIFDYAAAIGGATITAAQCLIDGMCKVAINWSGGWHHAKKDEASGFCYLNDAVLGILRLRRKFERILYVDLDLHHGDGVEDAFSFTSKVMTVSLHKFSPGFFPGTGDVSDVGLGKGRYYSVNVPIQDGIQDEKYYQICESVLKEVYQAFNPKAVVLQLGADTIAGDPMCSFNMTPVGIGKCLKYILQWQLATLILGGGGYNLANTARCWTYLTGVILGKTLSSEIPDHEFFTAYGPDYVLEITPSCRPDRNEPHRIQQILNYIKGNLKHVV
How it was run: (§1)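 Isoform profiling run by a commercial vendor with compounds at 1 µM. Values are percent inhibition, each the average of two determinations.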

[2] = molecular target: T2, Protein deacetylase HDAC6 (Homo sapiens) (UniProt Q9UBN7); test: Inhibition of human HDAC6 at 1 uM using p53 (379 to 382 residues) derived fluorogenic peptide RHKKAc; how it was run: as §1
T2 sequence (whole entry): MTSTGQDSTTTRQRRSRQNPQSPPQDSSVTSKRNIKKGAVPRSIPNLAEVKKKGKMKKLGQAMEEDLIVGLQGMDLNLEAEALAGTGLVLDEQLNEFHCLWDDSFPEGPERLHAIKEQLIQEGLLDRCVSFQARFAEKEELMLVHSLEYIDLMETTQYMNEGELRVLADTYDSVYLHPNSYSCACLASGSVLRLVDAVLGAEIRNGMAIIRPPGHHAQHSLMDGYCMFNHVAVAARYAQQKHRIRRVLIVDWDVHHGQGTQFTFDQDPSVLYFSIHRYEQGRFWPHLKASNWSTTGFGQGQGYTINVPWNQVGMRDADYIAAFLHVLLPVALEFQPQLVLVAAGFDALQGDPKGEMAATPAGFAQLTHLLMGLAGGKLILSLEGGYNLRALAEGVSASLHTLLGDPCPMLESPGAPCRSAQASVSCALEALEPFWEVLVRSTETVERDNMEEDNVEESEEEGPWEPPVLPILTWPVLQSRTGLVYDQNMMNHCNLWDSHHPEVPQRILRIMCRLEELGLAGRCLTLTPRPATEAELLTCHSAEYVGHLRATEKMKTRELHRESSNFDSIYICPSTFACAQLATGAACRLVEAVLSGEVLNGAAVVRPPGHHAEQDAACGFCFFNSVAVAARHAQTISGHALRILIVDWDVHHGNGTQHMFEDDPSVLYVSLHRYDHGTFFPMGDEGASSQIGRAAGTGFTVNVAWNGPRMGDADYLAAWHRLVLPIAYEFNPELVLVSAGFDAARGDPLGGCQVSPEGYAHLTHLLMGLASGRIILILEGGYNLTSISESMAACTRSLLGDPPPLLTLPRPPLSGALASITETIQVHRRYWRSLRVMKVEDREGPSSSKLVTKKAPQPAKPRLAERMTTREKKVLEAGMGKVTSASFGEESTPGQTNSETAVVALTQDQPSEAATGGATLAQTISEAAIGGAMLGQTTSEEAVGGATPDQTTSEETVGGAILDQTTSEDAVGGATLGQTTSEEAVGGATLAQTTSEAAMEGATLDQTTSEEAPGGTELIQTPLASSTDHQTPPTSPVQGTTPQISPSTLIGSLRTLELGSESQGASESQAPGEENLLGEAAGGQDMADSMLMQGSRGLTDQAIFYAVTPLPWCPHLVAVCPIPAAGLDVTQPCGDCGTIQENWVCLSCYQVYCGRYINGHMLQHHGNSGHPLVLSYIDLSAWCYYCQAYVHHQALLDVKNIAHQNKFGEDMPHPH

Histone deacetylase 2 [3] = molecular target: T3, Histone deacetylase 2 (Homo sapiens, UniProt Q92769); test: Inhibition of human HDAC2 using p53 (379 to 382 residues) derived fluorogenic peptide RHKKAc
[4] = molecular target: Histone deacetylase 3/Nuclear receptor corepressor 2 (HDAC3/NCoR2) (Homo sapiens, UniProt O15379); test: Inhibition of human HDAC3/NCOR2 using p53 (379 to 382 residues) derived fluorogenic peptide RHKKAc; assay type: protein-complex assay
Chain of Histone deacetylase 3/Nuclear receptor corepressor 2 (HDAC3/NCoR2) (O15379 whole entry, the tested form may be a part): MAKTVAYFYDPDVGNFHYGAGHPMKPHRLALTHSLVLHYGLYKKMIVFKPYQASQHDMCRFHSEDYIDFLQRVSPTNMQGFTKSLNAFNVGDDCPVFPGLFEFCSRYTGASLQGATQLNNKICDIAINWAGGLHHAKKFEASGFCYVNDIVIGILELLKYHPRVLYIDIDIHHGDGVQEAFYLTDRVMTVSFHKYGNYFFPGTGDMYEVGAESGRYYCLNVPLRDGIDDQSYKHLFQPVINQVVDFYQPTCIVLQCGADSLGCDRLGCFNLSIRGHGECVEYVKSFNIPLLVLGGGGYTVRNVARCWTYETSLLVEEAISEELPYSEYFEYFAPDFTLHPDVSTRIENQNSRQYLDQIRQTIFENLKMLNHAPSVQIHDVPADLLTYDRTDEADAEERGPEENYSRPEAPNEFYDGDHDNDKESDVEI
Chain of Histone deacetylase 3/Nuclear receptor corepressor 2 (HDAC3/NCoR2) (Q9Y618 whole entry, further chain, the tested form may be a part): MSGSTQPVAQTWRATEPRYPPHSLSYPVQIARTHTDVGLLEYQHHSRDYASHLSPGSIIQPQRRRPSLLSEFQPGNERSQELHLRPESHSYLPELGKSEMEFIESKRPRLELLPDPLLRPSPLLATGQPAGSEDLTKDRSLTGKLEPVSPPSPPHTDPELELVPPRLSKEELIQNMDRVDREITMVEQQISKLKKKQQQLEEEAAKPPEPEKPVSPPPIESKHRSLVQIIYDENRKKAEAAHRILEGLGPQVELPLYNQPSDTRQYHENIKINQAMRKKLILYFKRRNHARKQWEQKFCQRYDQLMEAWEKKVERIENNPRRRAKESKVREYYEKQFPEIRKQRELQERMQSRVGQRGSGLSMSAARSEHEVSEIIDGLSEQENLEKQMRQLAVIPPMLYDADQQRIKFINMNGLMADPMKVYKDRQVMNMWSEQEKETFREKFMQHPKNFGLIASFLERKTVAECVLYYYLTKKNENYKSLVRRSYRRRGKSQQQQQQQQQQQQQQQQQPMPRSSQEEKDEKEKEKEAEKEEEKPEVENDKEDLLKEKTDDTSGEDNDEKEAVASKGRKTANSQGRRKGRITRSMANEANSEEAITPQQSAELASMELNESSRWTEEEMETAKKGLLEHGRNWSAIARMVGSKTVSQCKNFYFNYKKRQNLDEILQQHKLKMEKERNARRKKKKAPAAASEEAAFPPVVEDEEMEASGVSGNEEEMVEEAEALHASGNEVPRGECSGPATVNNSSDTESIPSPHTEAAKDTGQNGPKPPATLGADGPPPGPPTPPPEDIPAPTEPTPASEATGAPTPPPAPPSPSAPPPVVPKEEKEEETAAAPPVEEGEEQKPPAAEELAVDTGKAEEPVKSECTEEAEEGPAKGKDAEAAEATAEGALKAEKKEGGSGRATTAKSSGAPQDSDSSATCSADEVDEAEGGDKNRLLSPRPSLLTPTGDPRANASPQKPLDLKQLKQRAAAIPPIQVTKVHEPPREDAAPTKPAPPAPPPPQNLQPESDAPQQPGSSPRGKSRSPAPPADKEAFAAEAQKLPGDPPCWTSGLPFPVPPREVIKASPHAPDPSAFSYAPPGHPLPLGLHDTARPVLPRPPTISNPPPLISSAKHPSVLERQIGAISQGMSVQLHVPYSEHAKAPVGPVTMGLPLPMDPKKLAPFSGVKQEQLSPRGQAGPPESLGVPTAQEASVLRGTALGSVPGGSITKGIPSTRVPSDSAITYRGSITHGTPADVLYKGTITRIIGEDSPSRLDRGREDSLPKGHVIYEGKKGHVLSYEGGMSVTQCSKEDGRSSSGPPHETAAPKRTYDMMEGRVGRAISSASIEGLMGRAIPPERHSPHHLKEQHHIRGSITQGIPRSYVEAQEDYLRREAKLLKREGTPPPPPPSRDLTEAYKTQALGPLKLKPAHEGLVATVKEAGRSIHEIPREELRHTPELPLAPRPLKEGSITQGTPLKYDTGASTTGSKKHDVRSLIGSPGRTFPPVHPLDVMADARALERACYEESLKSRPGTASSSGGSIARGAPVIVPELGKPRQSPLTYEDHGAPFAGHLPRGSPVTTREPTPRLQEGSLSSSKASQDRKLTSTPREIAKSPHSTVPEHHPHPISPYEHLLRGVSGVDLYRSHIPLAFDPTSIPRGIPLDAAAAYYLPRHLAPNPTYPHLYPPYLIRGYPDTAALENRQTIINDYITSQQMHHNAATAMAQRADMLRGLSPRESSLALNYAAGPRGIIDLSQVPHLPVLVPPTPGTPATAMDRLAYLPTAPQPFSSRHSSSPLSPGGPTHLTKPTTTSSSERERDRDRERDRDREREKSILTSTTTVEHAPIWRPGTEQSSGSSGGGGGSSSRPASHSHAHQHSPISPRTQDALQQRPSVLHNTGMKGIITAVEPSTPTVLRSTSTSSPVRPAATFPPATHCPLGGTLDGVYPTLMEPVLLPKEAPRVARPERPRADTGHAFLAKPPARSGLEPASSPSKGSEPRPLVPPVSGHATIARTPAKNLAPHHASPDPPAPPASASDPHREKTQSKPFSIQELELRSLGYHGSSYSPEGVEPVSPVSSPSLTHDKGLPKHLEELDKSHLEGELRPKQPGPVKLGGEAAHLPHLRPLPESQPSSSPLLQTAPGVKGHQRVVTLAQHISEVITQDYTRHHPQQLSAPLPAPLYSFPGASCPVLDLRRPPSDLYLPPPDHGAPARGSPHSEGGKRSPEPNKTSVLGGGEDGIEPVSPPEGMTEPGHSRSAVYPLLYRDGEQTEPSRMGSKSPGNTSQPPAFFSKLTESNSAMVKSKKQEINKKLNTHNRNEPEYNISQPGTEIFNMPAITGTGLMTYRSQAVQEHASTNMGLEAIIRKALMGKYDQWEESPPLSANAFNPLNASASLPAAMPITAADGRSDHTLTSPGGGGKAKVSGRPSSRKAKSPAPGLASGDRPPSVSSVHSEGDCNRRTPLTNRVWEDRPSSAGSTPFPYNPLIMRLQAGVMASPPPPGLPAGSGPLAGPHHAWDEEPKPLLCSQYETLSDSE

Histone deacetylase 1 [5] = molecular target: T4, Histone deacetylase 1 (Homo sapiens, UniProt Q13547); test: Inhibition of human HDAC1 at 1 uM using p53 (379 to 382 residues) derived fluorogenic peptide RHKKAc; how it was run: as §1
[6] = molecular target: Histone deacetylase 4 (Homo sapiens) (UniProt P56524); test: Inhibition of human HDAC4 at 1 uM using Boc-Lys(trifluoroacetyl)-AMC substrate; how it was run: as §1
Chain of Histone deacetylase 4 (Homo sapiens) (P56524 whole entry, the tested form may be a part): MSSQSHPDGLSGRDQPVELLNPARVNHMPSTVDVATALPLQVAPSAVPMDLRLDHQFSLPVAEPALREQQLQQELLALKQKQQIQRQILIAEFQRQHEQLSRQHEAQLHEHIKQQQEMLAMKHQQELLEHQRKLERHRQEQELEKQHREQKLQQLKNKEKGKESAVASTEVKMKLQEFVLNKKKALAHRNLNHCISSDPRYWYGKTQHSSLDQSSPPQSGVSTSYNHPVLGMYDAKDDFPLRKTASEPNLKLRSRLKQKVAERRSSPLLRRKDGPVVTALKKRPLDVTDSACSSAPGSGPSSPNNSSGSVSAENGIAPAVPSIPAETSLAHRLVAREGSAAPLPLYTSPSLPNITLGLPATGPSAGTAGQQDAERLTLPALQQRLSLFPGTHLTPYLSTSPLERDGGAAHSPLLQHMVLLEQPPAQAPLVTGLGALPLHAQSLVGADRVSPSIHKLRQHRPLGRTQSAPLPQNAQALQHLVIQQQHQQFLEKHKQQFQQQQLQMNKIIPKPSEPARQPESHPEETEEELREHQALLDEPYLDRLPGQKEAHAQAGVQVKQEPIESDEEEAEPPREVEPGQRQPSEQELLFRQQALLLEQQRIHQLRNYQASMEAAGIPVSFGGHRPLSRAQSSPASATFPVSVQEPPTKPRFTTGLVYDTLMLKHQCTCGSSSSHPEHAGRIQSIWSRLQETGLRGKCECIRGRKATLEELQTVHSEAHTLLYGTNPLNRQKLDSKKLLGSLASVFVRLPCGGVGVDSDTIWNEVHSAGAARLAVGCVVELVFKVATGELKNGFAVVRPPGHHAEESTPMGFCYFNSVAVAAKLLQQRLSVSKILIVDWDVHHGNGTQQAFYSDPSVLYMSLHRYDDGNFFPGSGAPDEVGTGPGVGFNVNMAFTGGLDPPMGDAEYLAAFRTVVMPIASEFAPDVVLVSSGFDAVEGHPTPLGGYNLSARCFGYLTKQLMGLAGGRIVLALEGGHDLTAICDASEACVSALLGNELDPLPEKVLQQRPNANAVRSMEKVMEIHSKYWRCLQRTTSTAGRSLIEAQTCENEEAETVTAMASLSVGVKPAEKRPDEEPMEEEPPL

Histone deacetylase 2 [7] = molecular target: T3, Histone deacetylase 2; test: Inhibition of human HDAC2 at 1 uM using p53 (379 to 382 residues) derived fluorogenic peptide RHKKAc; how it was run: as §1
[8] = molecular target: Histone deacetylase 3/Nuclear receptor corepressor 2 (HDAC3/NCoR2) (Homo sapiens) (UniProt O15379+Q9Y618); test: Inhibition of human HDAC3/NCOR2 at 1 uM using p53 (379 to 382 residues) derived fluorogenic peptide RHKKAc; assay type: protein-complex assay; how it was run: as §1
[9] = molecular target: Histone deacetylase 5 (Homo sapiens) (UniProt Q9UQL6); test: Inhibition of human HDAC5 at 1 uM using Boc-Lys(trifluoroacetyl)-AMC substrate; how it was run: as §1
Chain of Histone deacetylase 5 (Homo sapiens) (Q9UQL6 whole entry, the tested form may be a part): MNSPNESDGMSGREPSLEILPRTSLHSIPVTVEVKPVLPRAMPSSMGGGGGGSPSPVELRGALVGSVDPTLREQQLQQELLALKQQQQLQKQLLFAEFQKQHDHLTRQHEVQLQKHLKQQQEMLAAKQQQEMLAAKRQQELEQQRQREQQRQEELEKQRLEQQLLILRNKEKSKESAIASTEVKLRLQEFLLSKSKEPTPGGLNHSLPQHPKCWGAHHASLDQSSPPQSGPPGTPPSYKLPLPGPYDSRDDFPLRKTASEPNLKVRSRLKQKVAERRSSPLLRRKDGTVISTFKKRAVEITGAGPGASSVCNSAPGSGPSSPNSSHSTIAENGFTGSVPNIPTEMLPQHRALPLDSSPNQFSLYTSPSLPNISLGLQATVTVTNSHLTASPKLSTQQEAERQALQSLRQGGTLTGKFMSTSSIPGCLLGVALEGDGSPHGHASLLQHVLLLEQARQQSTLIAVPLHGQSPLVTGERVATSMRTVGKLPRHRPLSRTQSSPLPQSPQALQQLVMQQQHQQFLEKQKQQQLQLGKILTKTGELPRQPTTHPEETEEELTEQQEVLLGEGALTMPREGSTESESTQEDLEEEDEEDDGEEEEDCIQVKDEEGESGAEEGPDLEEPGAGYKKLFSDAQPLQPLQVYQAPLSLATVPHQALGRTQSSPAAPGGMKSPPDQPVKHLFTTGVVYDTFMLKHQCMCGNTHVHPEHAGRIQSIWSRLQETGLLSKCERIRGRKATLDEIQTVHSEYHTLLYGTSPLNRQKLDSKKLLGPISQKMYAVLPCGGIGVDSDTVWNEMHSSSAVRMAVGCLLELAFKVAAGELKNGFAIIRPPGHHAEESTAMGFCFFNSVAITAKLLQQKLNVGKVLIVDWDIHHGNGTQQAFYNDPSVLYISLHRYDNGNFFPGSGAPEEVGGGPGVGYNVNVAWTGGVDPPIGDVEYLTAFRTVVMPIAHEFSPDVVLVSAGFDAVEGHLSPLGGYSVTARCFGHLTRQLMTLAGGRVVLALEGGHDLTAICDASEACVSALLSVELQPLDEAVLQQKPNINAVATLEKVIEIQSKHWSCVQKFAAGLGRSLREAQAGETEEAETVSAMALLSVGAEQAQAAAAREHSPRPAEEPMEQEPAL

Histone deacetylase 1 [10] = molecular target: T4, Histone deacetylase 1; test: Inhibition of human HDAC1 using p53 (379 to 382 residues) derived fluorogenic peptide RHKKAc
Homo sapiens = species: Homo sapiens; test: Selectivity index, ratio of IC50 for human HDAC1 to IC50 for human HDAC3
[11] = molecular target: T1, Histone deacetylase 8 (Homo sapiens); test: Inhibition of HDAC8 in human MDA-MB-231 cells assessed as reduction in Notch1 expression at 0.1 to 2.5uM incubated for 48 hrs by Western blot method; assay type: cell-based
How it was run: (§2)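 Cells treated 48 h at the indicated concentrations, with a reference HDAC inhibitor at 0.25 µM as positive control on each blot. Lysed in 1% SDS, 10 mM EDTA, 50 mM Tris-HCl pH 8.1 with protease/phosphatase inhibitors, then sonicated. Equal protein by SDS-PAGE on nitrocellulose. Primary antibodies 1:1000 overnight at 4°C, HRP secondary, ECL. Blots for pan-H3 and H3K9 acetylation, tubulin acetylation and Notch1.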

[12] = molecular target: T2, Protein deacetylase HDAC6 (Homo sapiens); test: Inhibition of HDAC6 in human MDA-MB-231 cells assessed as increase in histone H3K9 acetylation at 0.1 to 2.5uM incubated for 48 hrs by Western blot method; assay type: cell-based; details: in the assay text read “tubulin acetylation” for “histone H3K9 acetylation”; how it was run: as §2
[13] = molecular target: T5, Histone deacetylase (Homo sapiens) (UniProt Q13547+O15379+Q9UBN7+Q92769+Q9UQL6+Q8WUI4+Q9BY41+Q96DB2+P56524+Q9UKV0+Q969S8); test: Inhibition of HDAC in human MDA-MB-231 cells assessed as increase in histone H3 acetylation at 0.1 to 2.5uM incubated for 48 hrs by Western blot method; assay type: cell-based; how it was run: as §2
[14] = molecular target: T5, Histone deacetylase (Homo sapiens); test: Inhibition of HDAC in human MDA-MB-231 cells assessed as increase in histone H3K9 acetylation at 0.1 to 2.5uM incubated for 48 hrs by Western blot method; assay type: cell-based; how it was run: as §2

SMILES	inhibition [1] [%]	inhibition [2] [%]	IC50 (Histone deacetylase 2 [3]) [nM]	IC50 [4] [nM]	inhibition (Histone deacetylase 1 [5]) [%]	inhibition [6] [%]	inhibition (Histone deacetylase 2 [7]) [%]	inhibition [8] [%]	inhibition [9] [%]	IC50 (Histone deacetylase 1 [10]) [nM]	Ratio IC50 (Homo sapiens)	inhibition [11]	inhibition [12]	inhibition [13]	inhibition [14]
Nc1cc(F)ccc1NC(=O)c1ccc(NC(=O)C2CC2c2ccccc2)cc1 (stereo not given)	14	0	> 10000	200	0	0	9	82	3	> 10000					
C[C@H](C(=O)Nc1ccc(C(=O)Nc2ccc(F)cc2N)cc1)c1ccccc1			3400	230						3200	13				
C[C@@H](C(=O)Nc1ccc(C(=O)Nc2ccc(F)cc2N)nc1)c1ccccc1			3000	580						760		inactive	inactive		
CC(C)(C(=O)Nc1ccc(C(=O)Nc2ccccc2N)cc1)c1ccccc1	0	4			49	6	34	36	0						
CC[C@H](C(=O)Nc1ccc(C(=O)Nc2ccc(F)cc2N)cc1)c1ccccc1			4800	170						2500	14.7				
Nc1ccccc1NC(=O)c1ccc(NC(=O)Cc2ccc(C(F)(F)F)cc2)cc1	0	0			78	0	38	33	0						
CC(C)[C@@H](C(=O)Nc1ccc(C(=O)Nc2ccc(C(F)(F)F)cc2N)cc1)c1ccccc1	0	0			6	3	4	0	0						
CC(C)[C@H](C(=O)Nc1ccc(C(=O)Nc2ccccc2N)cc1)c1ccccc1	7	20			55	0	31	30	0			inactive	inactive	Active	Active

The next lines start with the values.

inhibition [1] [%]	inhibition [2] [%]	IC50 (Histone deacetylase 2 [3]) [nM]	IC50 [4] [nM]	inhibition (Histone deacetylase 1 [5]) [%]	inhibition [6] [%]	inhibition (Histone deacetylase 2 [7]) [%]	inhibition [8] [%]	inhibition [9] [%]	IC50 (Histone deacetylase 1 [10]) [nM]	Ratio IC50 (Homo sapiens)	inhibition [11]	inhibition [12]	inhibition [13]	inhibition [14]	SMILES
5	0	1300	200	41	0	32	36	0	1500						Nc1cc(F)ccc1NC(=O)c1ccc(NC(=O)Cc2ccc(C(F)(F)F)cc2)cc1
		630	60						300		inactive	inactive			CC[C@@H](C(=O)Nc1ccc(C(=O)Nc2ccc(F)cc2N)nc1)c1ccccc1
		2500	300						1500		inactive	inactive			CC(C)[C@H](C(=O)Nc1ccc(C(=O)Nc2ccc(F)cc2N)nc1)c1ccccc1
6	0	1800	1000	42	0	26	78	0	1200	1.2					CC(C)[C@@H](C(=O)Nc1ccc(C(=O)Nc2ccc(F)cc2N)cc1)c1ccccc1
		1200	110						1200	10.9					CC[C@@H](C(=O)Nc1ccc(C(=O)Nc2ccc(F)cc2N)cc1)c1ccccc1
		2800	210						1800	8.6					C[C@@H](C(=O)Nc1ccc(C(=O)Nc2ccc(F)cc2N)cc1)c1ccccc1
		1100	80						520	6.5	inactive	inactive			CC(C)[C@@H](C(=O)Nc1ccc(C(=O)Nc2ccc(F)cc2N)nc1)c1ccccc1
		2000	130						1400		inactive	inactive			C[C@H](C(=O)Nc1ccc(C(=O)Nc2ccc(F)cc2N)nc1)c1ccccc1
